# Screening data (PubChem BioAssay)
# EphB4 ephrin blk – blocks human EphB4 binding to ephrin-B2 | P54760 | EphB4 LBD / TNYL-RAW-Alexa532 peptide, fluorescence polarization | inhibition, % at 7 µM | 97,000 compounds, 0.15% hits | AID 720;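 active = inhibition above the screen-wide mean inhibition plus 3 SD, cut at about 15% in these data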
# Rev-RRE block – disrupts HIV-1 Rev binding to RRE RNA; P05866; Rev peptide-RRE RNA binding, FRET; inhibition, % at 8 µM; 97,000 compounds, 0.79% hits; AID 704;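 active = inhibition above the screen-wide mean plus 3 SD, cut at about 35% in these data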
#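 Test system: Cy5-tagged RRE RNA duplex with fluorescein-tagged Rev peptide; Probe or stimulus: labelled Rev peptide; Schedule: 5 min preincubation and 15 min binding, 25 °C; Signal: FRET fluorescence readout; Evaluation: % inhibition from 671/540 nm acceptor-to-donor ratio, scaled between controls; Control set: DMSO and neomycin B.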
# Cav32 inh – blocks human Cav3.2 T-type calcium channel | AID 449739 | Cav3.2-expressing cells, Fluo-4 calcium fluorescence FDSS; active compounds read low | 100,000 compounds, 4% hits | B-score at 10 µM | O95180;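 active = single-dose well whose peak fluorescence ratio is a statistical outlier from its plate by either plate-standardised score or position-corrected B-score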
# FAK inh – inhibitors of human focal adhesion kinase; Q05397; biochemical FAK kinase activity assay; inhibition, %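 (tested at 7 µM)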; 97,000 compounds, 0.84% hits; AID 727; in the data active = inhibition above about 19%
# PLK1 inh – inhibitors of human PLK1 kinase; 97,000 compounds, 0.53% hits; AID 619; recombinant PLK1 kinase, TR-FRET peptide phosphorylation; inhibition, % at 10 µM; P53350;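 active = inhibition of 50% or more in the single-concentration screen; inactive = inhibition below 50%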
# PLK1 PBD inh – Plk1 (human) PBD binding inhibition; Plk1 PBD phosphopeptide binding, fluorescence polarization; 97,000 compounds, 0.13% hits; P53350; inhibition, %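 (tested at about 20 µM)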; in the data active = inhibition above about 34%, passing the limit was not always enough
# Hits are given with their value; - = inactive; . = not tested or not shown; [ ] = remark or other dose. Sampled rows, rich in hits. Any-hit rate of the full collection: about 5.3%.
SMILES,EphB4 ephrin blk,Rev-RRE block,Cav32 inh,FAK inh,PLK1 inh,PLK1 PBD inh
O=C(CN(C1CC1)S(=O)(=O)c1ccc(S(=O)(=O)NC2CCCCC2)cc1)Nc1ccccc1,-,-,-12,-,-,-
CCc1cc(C(N)=S)ccn1,.,.,-,.,.,.
CC(=O)[C@@H]1[C@@H]2C(=O)N(c3ccc(F)c(Cl)c3)C(=O)[C@@H]2C2c3ccccc3C=CN21 (some centres undefined),.,.,-,.,.,.
C#CCNC(=O)C1=C[C@H](C(C)(C)C)C[C@H](OCCCCO)O1,.,.,-,.,.,.
CCN(CC)S(=O)(=O)c1cccc(C(=O)N[C@H](C(=O)NCc2ccc(Cl)cc2)C(C)C)c1,-,-,-9.8,-,-,-
Cc1cc(C)cc(CC(Cc2nc3ccccc3[nH]2)c2nc3ccccc3[nH]2)c1 (centres undefined),-,-,-6.7,-,-,-
COc1ccc(C2C(C#N)=C(N)OC3=C2C(=O)CC(C)(C)C3)c([N+](=O)[O-])c1OC (centres undefined),-,-,-,-,-,-
Cc1cc(Br)cc(C)c1OCCCCN(C)C,-,-,-,-,-,-
Clc1ccc(CSc2cc3c(nn2)-c2ccccc2CC3)cc1Cl,-,-,-5.3,-,-,-
Cn1c(C(=O)N2CCCC(C(=O)NCCCc3ccccc3)C2)cc2sccc21 (centres undefined),-,-,-4.2,-,-,-
CCCCn1nc2cc(C(=O)NCc3ccc(OC(F)(F)F)cc3)ccc2c1OC,-,-,-,-,-,-
Cc1cccc(C(C)Nc2ccc([N+](=O)[O-])cn2)c1 (centres undefined),-,-,-4.3,-,-,-
C=CCn1c(SCC(=O)Nc2ccc3c(c2)OCO3)nnc1-c1ccccc1,-,-,-,-,-,-
Cc1cccc(NC2=C(Cl)C(=O)OC2NC(=O)c2ccccc2)c1 (centres undefined),-,-,-,-,-,-
O=C(CSc1nnc(-c2ccccc2)n1Cc1ccco1)NCc1ccc2c(c1)OCO2,-,-,-4.1,-,-,-
Cc1ccc(SCCNS(=O)(=O)c2ccc3c(c2)OCCO3)cc1,-,-,-6.9,-,-,-
C=CCn1c(CNC(=O)CCC)nc2ccccc21,-,-,-,-,-,-
Cc1ccc(CN2C(=O)CCC2C(=O)NCc2cccnc2)cc1 (centres undefined),-,-,-,-,-,-
COc1ccc(-c2cc(C(F)(F)F)nc(SCCC(=O)NCc3ccccc3)n2)cc1,-,-,-5.7,-,-,-
COc1ccc(CCNc2oc(COc3ccccc3F)nc2C#N)cc1,-,-,-5.91,-,-,-
Cc1ccc(NC(=O)N2CCC(O)(c3ccc(Cl)cc3)CC2)cc1,-,-,-4.3,-,-,-
CCN(CC)CCn1c(NCc2nc3ccccc3n2Cc2ccccc2)nc2ccccc21,-,-,-4.2,-,-,-
Cc1ccc(S(=O)(=O)N/N=C\c2cc([N+](=O)[O-])ccc2Cl)cc1,-,-,-,-,-,-
O=C(c1ccco1)N(CCC(c1ccccc1)c1ccco1)Cc1ccc(F)cc1 (centres undefined),-,-,-3.9,-,-,-
Cc1cccc(NC(=O)C2(c3ccc([N+](=O)[O-])cc3)CCCC2)c1,-,-,-5.5,-,-,-
SMILES,EphB4 ephrin blk,Rev-RRE block,Cav32 inh,FAK inh,PLK1 inh,PLK1 PBD inh
COCCn1c(SCC(=O)Nc2ccc(Cl)c(S(=O)(=O)N(C)C)c2)nc2ccccc21,-,-,-6.22,-,-,-
Cc1ccc(S(=O)(=O)N/N=C/c2cccn2-c2ccc(Cl)cc2)cc1,-,-,-4.33,-,-,-
O=C1N=C(N2CCOCC2)S/C1=C/c1cccs1,-,-,-,-,-,-
CC(C)NC(=O)c1cc(-c2ccco2)nn1-c1ccc(Cl)cc1,-,-,-,-,-,-
COC(=O)N1[C@H](C)C=C[C@]1(Cc1ccccc1)C(=O)O,.,.,-,.,.,.
CCCOC(=O)C(C)n1cnc2sc(C)c(C)c2c1=O (centres undefined),16.0,-,-,-,-,-
O=C(Nc1ccccc1-c1ccccc1)c1ccco1,-,-,-,-,-,-
CC(=O)c1cc(NC(=O)c2ccc(Cl)cc2)c(=O)oc1/C=C/N(C)C,-,129[fluorescence artefact?],-,-,-,-
C#CCOC(=O)c1ccc(-n2cncn2)nc1,-,-,-,-,-,-
Cc1ccc(C2NC(=O)c3c(sc4c3CCN(C)C4)N2)s1 (centres undefined),-,75,-,-,-,-
Cc1cc(=O)oc(C)c1C(=O)Nc1ccc2ncccc2c1,-,125[fluorescence artefact?],-,-,-,-
Clc1ccc(CN2CCN(c3ncnc4scc(-c5cccs5)c34)CC2)cc1,-,-,-,-,62,-
C=CCn1c(O)c(N=NC(=O)c2ccc3c(c2)OCO3)c2ccccc21,-,-,-,-,-,-
CC(Sc1ccc(Cl)cc1)C(=O)Nc1ccc(S(=O)(=O)N2CCOCC2)cc1 (centres undefined),-,-,-5.1,-,-,-
Cc1ccc(CNC(=O)[C@H]2C[C@@H]2[C@H](NP(=O)(c2ccccc2)c2ccccc2)c2ccccc2)o1,.,.,-,.,.,.
Cn1c(=O)c(N=O)c(N)n(Cc2ccccc2)c1=S,.,.,-,.,.,.
CN1CCN(/C=N/c2c(C#N)cnn2C)CC1,-,-,-,-,-,-
Cc1cc(NC(=O)CCC(=O)N(c2ccc(F)cc2)C2(C(=O)NC3CCCCC3)CCCC2)no1,-,-,-3.7,-,-,-
CNc1nnc(-c2cc3cc(Cl)ccc3oc2=O)s1,-,79.4,-,-,-,-
O=C(NC1CCCCC1)C(c1cccs1)N(C(=O)Cc1c[nH]c2ccccc12)c1ccc(F)cc1 (centres undefined),-,-,-,-,-,-
COc1ccc(-c2nc3c(c(=O)[nH]c(=O)n3Cc3ccccc3)n2Cc2ccccc2)cc1,-,-,-6.4,-,-,-
O=C(NCc1ccccn1)C1(C(F)(F)F)C/C(=C\CCO)CCCO1 (centres undefined),.,.,-,.,.,.
CCOC(=O)Cc1c(C)c2ccc(N(CC)CC)cc2oc1=O,-,-,.,-,-,-
CC(C)c1ccc(Oc2cccc(C(=O)/C(C#N)=C/N(C)C)c2)cc1,-,-,-,-,-,-
COc1cccc(-c2cc(C(F)(F)F)n3nc(N)nc3n2)c1,-,-,-,-,-,-
CCOC(=O)CN(C(=O)c1ccccc1)c1ccccc1C,-,-,-,-,-,-
Cc1nc2ccccc2c(=O)n1NC(=O)c1c(O)c2c(n(CC(C)C)c1=O)CCCC2,-,-,-11,-,-,-
COc1ccc(CCNC(=O)COc2ccc(S(=O)(=O)N3CCOCC3)cc2)cc1OC,-,-,-4.3,-,-,-
